Key:
NPC cells = test: Preliminary NPC cytotoxicity screening; assay type: cell-based; details: MTT, 48 h
Outline: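 3,000 NPC cells per well, plated 24 h, then given fresh medium with test compound at 0.1, 1, 10 or 100 µM for 48 h; cisplatin served as positive control. MTT at 0.5 mg/mL final in RPMI for 3 h at 37 °C. Formazan dissolved in DMSO, absorbance read at 540 nm. Run in triplicate; t-test, p < 0.05 significant.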

SUNE5-8F = test: Clonogenic; assay type: cell-based
phosphorylated LRP6 [1] = test: Western immunoblotting of Wnt signaling proteins in SUNE5-8F cells; assay type: cell-based; details: IC25 and IC50 doses, 48 h
Outline: (§1)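 Lysates spun at 12,000 × g, 10 min, 4 °C; Bradford assay. 10% SDS-PAGE, nitrocellulose transfer, 5% BSA block 1 h, primary antibody overnight at 4 °C, HRP secondary 1 h at room temperature, ECL detection. Band densities normalised to β-actin, expressed relative to untreated control.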

[2] = system: non-phosphorylated β-catenin; test: as above; assay type: cell-based; details: IC25 and IC50 doses, 48 h
Outline: as §1

[3] = system: non-phosphorylated β-catenin; test: Western immunoblotting of Wnt signaling proteins in SUNE6-10B cells; assay type: cell-based; details: IC50 dose, 48 h
Outline: as §1

[4] = molecular target: T1, FZD10 recombinant proteoliposome (Homo sapiens, UniProt Q9ULW2); test: STD-NMR; assay type: binding; details: 230 nM protein, 0.3–1.5 µM ligand, D2O, 298 K
T1 sequence (Q9ULW2 21-581): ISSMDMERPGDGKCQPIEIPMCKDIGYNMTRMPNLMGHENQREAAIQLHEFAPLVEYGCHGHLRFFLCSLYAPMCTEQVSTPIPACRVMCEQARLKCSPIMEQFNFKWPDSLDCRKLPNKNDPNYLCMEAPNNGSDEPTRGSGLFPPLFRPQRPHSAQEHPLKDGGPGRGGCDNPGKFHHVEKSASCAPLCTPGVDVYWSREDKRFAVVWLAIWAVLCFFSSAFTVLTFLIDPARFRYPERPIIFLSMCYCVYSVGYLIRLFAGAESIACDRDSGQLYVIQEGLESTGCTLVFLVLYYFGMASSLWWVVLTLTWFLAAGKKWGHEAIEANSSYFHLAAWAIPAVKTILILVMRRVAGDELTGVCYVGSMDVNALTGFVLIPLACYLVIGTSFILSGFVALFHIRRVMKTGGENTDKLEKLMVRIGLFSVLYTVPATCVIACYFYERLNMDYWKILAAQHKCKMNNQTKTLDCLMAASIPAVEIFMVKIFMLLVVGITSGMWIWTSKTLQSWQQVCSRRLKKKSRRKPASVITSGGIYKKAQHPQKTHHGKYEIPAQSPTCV
Outline: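 STD-NMR at 600 MHz on a cryoprobe-equipped spectrometer, with the residual D2O peak (δH 4.70) as chemical shift reference. 1H spectral width 9600 Hz, 30° pulse angle, 2.5 s recycle delay, 8 scans.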

SUNE6-10B = test: Clonogenic; assay type: cell-based
phosphorylated LRP6 [5] = test: Western immunoblotting of Wnt signaling proteins in SUNE6-10B cells; assay type: cell-based; details: IC50 dose, 48 h
Outline: as §1

[6] = IC25 dose (rilpivirine 2 µM, doxazosin 7 µM, nicergoline 20 µM)
[7] = IC50 dose (rilpivirine 4 µM, doxazosin 14 µM, nicergoline 40 µM)
[8] = IC25 dose (doxazosin 7 µM, nicergoline 20 µM)

| Structure (SMILES) | 50% inhibition cutoff at 100 µM (NPC cells) | colony formation (SUNE5-8F; 8 µM) | expression of phosphorylated LRP6 (phosphorylated LRP6 [1]) | expression of active β-catenin (non-phosphorylated β-catenin) [2] | expression level of active β-catenin [3] | STD signals (binding to FZD10) [4] | colony formation (SUNE5-8F; [6]) | colony formation (SUNE5-8F; [7]) | colony formation (SUNE6-10B; [8]) | colony formation (SUNE6-10B; [7]) | expression of phosphorylated LRP6 (phosphorylated LRP6 [5]) |
| --- | --- | --- | --- | --- | --- | --- | --- | --- | --- | --- | --- |
| COc1cc2nc(N3CCN(C(=O)c4ccco4)CC3)nc(N)c2cc1OC [Prazosin] | met the 50% inhibition cutoff at 100 µM | inhibited colony formation | decreased | decreased | decreased | STD signals from H2, H3,4, and H5,6 | – | – | – | – | – |
| CO[C@]12C[C@@H](COC(=O)c3cncc(Br)c3)CN(C)[C@@H]1Cc1cn(C)c3cccc2c13 [Nicergoline] | met the 50% inhibition cutoff at 100 µM | – | decreased | decreased | decreased | STD signals corresponding to H2 and H3 | suppressed the colony formation | suppressed the colony formation | suppressed the colony formation | suppressed the colony formation | – |
| COc1cc2nc(N3CCN(C(=O)C4COc5ccccc5O4)CC3)nc(N)c2cc1OC (centres unmarked) [Doxazosin] | met the 50% inhibition cutoff at 100 µM | – | decreased | decreased | – | STD signals for H5 and H6 | suppressed the colony formation | suppressed the colony formation | suppressed the colony formation | suppressed the colony formation | – |
| Cc1cc(/C=C/C#N)cc(C)c1Nc1ccnc(Nc2ccc(C#N)cc2)n1 [Rilpivirine] | met the 50% inhibition cutoff at 100 µM | – | decreased | decreased | decreased | STD signals from H2 | no impact | reduced the colony formation ability | – | reduced the colony formation ability | reduced |

From PMC11682233 (Scientific Reports, 2024)
